tested on: not listed separately; experiment: Metabolic stability in rat liver microsomes after 10 mins; assay type: ADME, Microsome; conditions: read-out: Stability; call rule not given here

remaining at 10 min [%]	SMILES
51	O=C(C(=O)N1CCN(C(=O)c2ccccc2)CC1)c1c[nH]c2cccc(F)c12
88	COc1cccc2[nH]cc(C(=O)C(=O)N3CCN(C(=O)c4ccccc4)CC3)c12
39	CC(C)C1CN(C(=O)C(=O)c2c[nH]c3cccc(F)c23)CCN1C(=O)c1ccccc1 (stereo not drawn)
49	CC(C)(C)C1CN(C(=O)c2ccccc2)CCN1C(=O)C(=O)c1c[nH]c2cccc(F)c12 (stereo not drawn)
3	CCCCCC1CN(C(=O)C(=O)c2c[nH]c3cccc(F)c23)CCN1C(=O)c1ccccc1 (stereo not drawn)
11	CCCC1CN(C(=O)c2ccccc2)CCN1C(=O)C(=O)c1c[nH]c2cccc(F)c12 (stereo not drawn)
0	CCCCCC1CN(C(=O)c2ccccc2)CCN1C(=O)C(=O)c1c[nH]c2cccc(F)c12 (stereo not drawn)
44	CC(C)(C)C1CN(C(=O)C(=O)c2c[nH]c3cccc(F)c23)CCN1C(=O)c1ccccc1 (stereo not drawn)
32	C[C@H]1CN(C(=O)c2ccccc2)CCN1C(=O)C(=O)c1c[nH]c2cccc(F)c12
25	CCC1CN(C(=O)C(=O)c2c[nH]c3cccc(F)c23)CCN1C(=O)c1ccccc1 (stereo not drawn)
12	CC1CN(C(=O)c2ccccc2)CCN1C(=O)C(=O)c1c[nH]c2cccc(F)c12 (stereo not drawn)
25	CCCC1CN(C(=O)C(=O)c2c[nH]c3cccc(F)c23)CCN1C(=O)c1ccccc1 (stereo not drawn)
0	C[C@@H]1CN(C(=O)c2ccccc2)[C@@H](C)CN1C(=O)C(=O)c1c[nH]c2cccc(F)c12
56	COc1cccc2[nH]cc(C(=O)C(=O)N3CCN(C(=O)c4ccccc4)C[C@H]3C)c12
8	CCC1CN(C(=O)c2ccccc2)CCN1C(=O)C(=O)c1c[nH]c2cccc(F)c12 (stereo not drawn)
13	CC(C)CC1CN(C(=O)C(=O)c2c[nH]c3cccc(F)c23)CCN1C(=O)c1ccccc1 (stereo not drawn)
2	C[C@@H]1CN(C(=O)c2ccccc2)CCN1C(=O)C(=O)c1c[nH]c2cccc(F)c12
31	CC(C)C1CN(C(=O)c2ccccc2)CCN1C(=O)C(=O)c1c[nH]c2cccc(F)c12 (stereo not drawn)
2	C[C@@H]1CN(C(=O)c2ccccc2)C[C@H](C)N1C(=O)C(=O)c1c[nH]c2cccc(F)c12
32	CC1CN(C(=O)C(=O)c2c[nH]c3cccc(F)c23)CCN1C(=O)c1ccccc1 (stereo not drawn)
72	COc1cccc2[nH]cc(C(=O)C(=O)N3CCN(C(=O)c4ccccc4)CC3C)c12 (stereo not drawn)
75	COc1cccc2[nH]cc(C(=O)C(=O)N3CCN(C(=O)c4ccccc4)C[C@@H]3C)c12
7	CC(C)CC1CN(C(=O)c2ccccc2)CCN1C(=O)C(=O)c1c[nH]c2cccc(F)c12 (stereo not drawn)
16	C[C@@H]1CN(C(=O)C(=O)c2c[nH]c3cccc(F)c23)C[C@H](C)N1C(=O)c1ccccc1
59	C[C@@H]1CN(C(=O)c2ccccc2)[C@H](C)CN1C(=O)C(=O)c1c[nH]c2cccc(F)c12 (relative stereo)

tested on: Caco-2; experiment: (§1) Permeability across monolayer of human Caco-2 cell; assay type: ADME, cell-based; conditions: not given

permeability	SMILES
Not Active	COc1cccc2[nH]cc(C(=O)C(=O)N3CCN(C(=O)c4ccccc4)CC3C)c12 (stereo not drawn)
Not Active	COc1cccc2[nH]cc(C(=O)C(=O)N3CCN(C(=O)c4ccccc4)C[C@@H]3C)c12

tested on: not listed separately; experiment: as §1; assay type: ADME, cell-based; conditions: read-out: permeability

Papp [×10⁻⁶ cm/s]	SMILES
4.7	O=C(C(=O)N1CCN(C(=O)c2ccccc2)CC1)c1c[nH]c2cccc(F)c12
4.3	COc1cccc2[nH]cc(C(=O)C(=O)N3CCN(C(=O)c4ccccc4)CC3)c12
16.1	CC(C)C1CN(C(=O)C(=O)c2c[nH]c3cccc(F)c23)CCN1C(=O)c1ccccc1 (stereo not drawn)
17	CC(C)(C)C1CN(C(=O)c2ccccc2)CCN1C(=O)C(=O)c1c[nH]c2cccc(F)c12 (stereo not drawn)
6.9	CCCCCC1CN(C(=O)C(=O)c2c[nH]c3cccc(F)c23)CCN1C(=O)c1ccccc1 (stereo not drawn)
17.2	CCCC1CN(C(=O)c2ccccc2)CCN1C(=O)C(=O)c1c[nH]c2cccc(F)c12 (stereo not drawn)
15.4	CCCCCC1CN(C(=O)c2ccccc2)CCN1C(=O)C(=O)c1c[nH]c2cccc(F)c12 (stereo not drawn)
19	CC(C)(C)C1CN(C(=O)C(=O)c2c[nH]c3cccc(F)c23)CCN1C(=O)c1ccccc1 (stereo not drawn)
8.8	C[C@H]1CN(C(=O)c2ccccc2)CCN1C(=O)C(=O)c1c[nH]c2cccc(F)c12
17.1	CCC1CN(C(=O)C(=O)c2c[nH]c3cccc(F)c23)CCN1C(=O)c1ccccc1 (stereo not drawn)
7.2	CC1CN(C(=O)c2ccccc2)CCN1C(=O)C(=O)c1c[nH]c2cccc(F)c12 (stereo not drawn)
15.4	CCCC1CN(C(=O)C(=O)c2c[nH]c3cccc(F)c23)CCN1C(=O)c1ccccc1 (stereo not drawn)
5	C[C@@H]1CN(C(=O)c2ccccc2)[C@@H](C)CN1C(=O)C(=O)c1c[nH]c2cccc(F)c12
4.6	COc1cccc2[nH]cc(C(=O)C(=O)N3CCN(C(=O)c4ccccc4)C[C@H]3C)c12
15	CCC1CN(C(=O)c2ccccc2)CCN1C(=O)C(=O)c1c[nH]c2cccc(F)c12 (stereo not drawn)
19	CC(C)CC1CN(C(=O)C(=O)c2c[nH]c3cccc(F)c23)CCN1C(=O)c1ccccc1 (stereo not drawn)
5.4	C[C@@H]1CN(C(=O)c2ccccc2)CCN1C(=O)C(=O)c1c[nH]c2cccc(F)c12
16.5	CC(C)C1CN(C(=O)c2ccccc2)CCN1C(=O)C(=O)c1c[nH]c2cccc(F)c12 (stereo not drawn)
< 1.5	C[C@@H]1CN(C(=O)c2ccccc2)C[C@H](C)N1C(=O)C(=O)c1c[nH]c2cccc(F)c12
3.6	CC1CN(C(=O)C(=O)c2c[nH]c3cccc(F)c23)CCN1C(=O)c1ccccc1 (stereo not drawn)
17.1	CC(C)CC1CN(C(=O)c2ccccc2)CCN1C(=O)C(=O)c1c[nH]c2cccc(F)c12 (stereo not drawn)
7.3	C[C@@H]1CN(C(=O)C(=O)c2c[nH]c3cccc(F)c23)C[C@H](C)N1C(=O)c1ccccc1
9.6	C[C@@H]1CN(C(=O)c2ccccc2)[C@H](C)CN1C(=O)C(=O)c1c[nH]c2cccc(F)c12 (relative stereo)

tested on: Human immunodeficiency virus 1; experiment: Antiviral activity against HIV1 infected HeLa67 after 3 days by luciferase reporter assay; assay type: functional, organism-based; conditions: Human immunodeficiency virus 1, HeLa67, 72 h

EC50 [µM]	SMILES
> 50	O=C(NCCCNC(=O)c1ccccc1)C(=O)c1c[nH]c2cccc(F)c12
> 50	CN(CCN(C)C(=O)c1ccccc1)C(=O)C(=O)c1c[nH]c2cccc(F)c12
> 50	O=C(C(=O)N1CCCN(C(=O)c2ccccc2)CC1)c1c[nH]c2cccc(F)c12
> 50	O=C(NCCNC(=O)c1ccccc1)C(=O)c1c[nH]c2cccc(F)c12
> 50	O=C(C(=O)N1CC2CC1CN2C(=O)c1ccccc1)c1c[nH]c2cccc(F)c12 (stereo not drawn)
> 50	O=C(NC1CCCC(NC(=O)c2ccccc2)C1)C(=O)c1c[nH]c2cccc(F)c12 (stereo not drawn)
> 50	CN(CCCN(C)C(=O)c1ccccc1)C(=O)C(=O)c1c[nH]c2cccc(F)c12
30.5	O=C(N[C@H]1CCCC[C@H]1NC(=O)c1ccccc1)C(=O)c1c[nH]c2cccc(F)c12 (relative stereo)
> 50	O=C(N[C@H]1CCCC[C@@H]1NC(=O)c1ccccc1)C(=O)c1c[nH]c2cccc(F)c12 (relative stereo)

tested on: not listed separately; experiment: Cytotoxicity against human HeLa67 cell after 3 days by XTT assay; assay type: cell-based; conditions: HeLa67 cells
In short: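 HeLa67 cells exposed to test compounds in parallel with the antiviral assay; XTT read-out 3 days after compound addition, giving CC50.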

SMILES	CC50 at 72 h [µM]
O=C(NCCCNC(=O)c1ccccc1)C(=O)c1c[nH]c2cccc(F)c12	> 300
CN(CCN(C)C(=O)c1ccccc1)C(=O)C(=O)c1c[nH]c2cccc(F)c12	> 300
O=C(C(=O)N1CCCN(C(=O)c2ccccc2)CC1)c1c[nH]c2cccc(F)c12	> 300
O=C(NCCNC(=O)c1ccccc1)C(=O)c1c[nH]c2cccc(F)c12	> 300
O=C(C(=O)N1CC2CC1CN2C(=O)c1ccccc1)c1c[nH]c2cccc(F)c12 (stereo not drawn)	> 300
O=C(NC1CCCC(NC(=O)c2ccccc2)C1)C(=O)c1c[nH]c2cccc(F)c12 (stereo not drawn)	> 300
CN(CCCN(C)C(=O)c1ccccc1)C(=O)C(=O)c1c[nH]c2cccc(F)c12	> 300
O=C(N[C@H]1CCCC[C@H]1NC(=O)c1ccccc1)C(=O)c1c[nH]c2cccc(F)c12 (relative stereo)	65
O=C(N[C@H]1CCCC[C@@H]1NC(=O)c1ccccc1)C(=O)c1c[nH]c2cccc(F)c12 (relative stereo)	> 300

tested on: not listed separately; experiment: Metabolic stability in human liver microsomes after 10 mins; assay type: ADME, Microsome; conditions: read-out: Stability

remaining at 10 min [%]	SMILES
98	O=C(C(=O)N1CCN(C(=O)c2ccccc2)CC1)c1c[nH]c2cccc(F)c12
100	COc1cccc2[nH]cc(C(=O)C(=O)N3CCN(C(=O)c4ccccc4)CC3)c12
63	CC(C)C1CN(C(=O)C(=O)c2c[nH]c3cccc(F)c23)CCN1C(=O)c1ccccc1 (stereo not drawn)
68	CC(C)(C)C1CN(C(=O)c2ccccc2)CCN1C(=O)C(=O)c1c[nH]c2cccc(F)c12 (stereo not drawn)
45	CCCCCC1CN(C(=O)C(=O)c2c[nH]c3cccc(F)c23)CCN1C(=O)c1ccccc1 (stereo not drawn)
52	CCCC1CN(C(=O)c2ccccc2)CCN1C(=O)C(=O)c1c[nH]c2cccc(F)c12 (stereo not drawn)
29	CCCCCC1CN(C(=O)c2ccccc2)CCN1C(=O)C(=O)c1c[nH]c2cccc(F)c12 (stereo not drawn)
58	CC(C)(C)C1CN(C(=O)C(=O)c2c[nH]c3cccc(F)c23)CCN1C(=O)c1ccccc1 (stereo not drawn)
85	C[C@H]1CN(C(=O)c2ccccc2)CCN1C(=O)C(=O)c1c[nH]c2cccc(F)c12
63	CCC1CN(C(=O)C(=O)c2c[nH]c3cccc(F)c23)CCN1C(=O)c1ccccc1 (stereo not drawn)
82	CC1CN(C(=O)c2ccccc2)CCN1C(=O)C(=O)c1c[nH]c2cccc(F)c12 (stereo not drawn)
50	CCCC1CN(C(=O)C(=O)c2c[nH]c3cccc(F)c23)CCN1C(=O)c1ccccc1 (stereo not drawn)
43	C[C@@H]1CN(C(=O)c2ccccc2)[C@@H](C)CN1C(=O)C(=O)c1c[nH]c2cccc(F)c12
84	COc1cccc2[nH]cc(C(=O)C(=O)N3CCN(C(=O)c4ccccc4)C[C@H]3C)c12
55	CCC1CN(C(=O)c2ccccc2)CCN1C(=O)C(=O)c1c[nH]c2cccc(F)c12 (stereo not drawn)
35	CC(C)CC1CN(C(=O)C(=O)c2c[nH]c3cccc(F)c23)CCN1C(=O)c1ccccc1 (stereo not drawn)
74	C[C@@H]1CN(C(=O)c2ccccc2)CCN1C(=O)C(=O)c1c[nH]c2cccc(F)c12
59	CC(C)C1CN(C(=O)c2ccccc2)CCN1C(=O)C(=O)c1c[nH]c2cccc(F)c12 (stereo not drawn)
55	C[C@@H]1CN(C(=O)c2ccccc2)C[C@H](C)N1C(=O)C(=O)c1c[nH]c2cccc(F)c12
100	CC1CN(C(=O)C(=O)c2c[nH]c3cccc(F)c23)CCN1C(=O)c1ccccc1 (stereo not drawn)
84	COc1cccc2[nH]cc(C(=O)C(=O)N3CCN(C(=O)c4ccccc4)CC3C)c12 (stereo not drawn)
98	COc1cccc2[nH]cc(C(=O)C(=O)N3CCN(C(=O)c4ccccc4)C[C@@H]3C)c12
38	CC(C)CC1CN(C(=O)c2ccccc2)CCN1C(=O)C(=O)c1c[nH]c2cccc(F)c12 (stereo not drawn)
69	C[C@@H]1CN(C(=O)C(=O)c2c[nH]c3cccc(F)c23)C[C@H](C)N1C(=O)c1ccccc1
76	C[C@@H]1CN(C(=O)c2ccccc2)[C@H](C)CN1C(=O)C(=O)c1c[nH]c2cccc(F)c12 (relative stereo)

— ChEMBL document CHEMBL1155364, “Inhibitors of HIV-1 attachment. Part 4: A study of the effect of piperazine substitution patterns on antiviral potency in the context of indole-based derivatives” (Bioorg Med Chem Lett, 2009)
